Six compounds from ChEMBL document CHEMBL1158423, “Antibacterial activity of berberine-NorA pump inhibitor hybrids with a methylene ether linking group” (2009) can be followed below.

As a reminder, the MIC is the smallest concentration in the dilution series that meets the test's criterion for growth inhibition.

The source made the active and inactive calls. A value given as a limit tells only on which side of the number the result lay.

Assay [1] relates to Enterococcus faecalis. The assay is described as follows: Antibacterial activity against Enterococcus faecalis V583 after 18 hrs by twofold serial dilution method. Format: functional. The note with it: V583, 18 h. A digest of the protocol: (§1)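 Broth microdilution: cells at 10^5 mL−1 in broth, serial 2-fold dilutions of compound, triplicate determinations; 18 h at 37 °C; growth followed by absorbance at 600 nm. MIC taken as the lowest concentration giving complete growth inhibition.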

Assay [2] deals with Escherichia coli. Nature of the assay: Antibacterial activity against Escherichia coli ECM116 mar1642 overexpressing […] pump after 18 hrs by twofold serial dilution method. The note with it: ECM116, 18 h. Format: functional. A digest of the protocol:
(§2)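 Broth microdilution with serial 2-fold dilutions of compound, cells inoculated at 10^5 per mL, in triplicate. MIC is the lowest concentration giving complete growth inhibition over 18 h at 37 °C. Growth is read as absorbance at 600 nm.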

Assay [3] has as its system Escherichia coli. Nature of the assay: Antibacterial activity against Escherichia coli BW-25116 TolC-deficient mutant after 18 hrs by twofold serial dilution method. The note with it: BW25116, 18 h. Format: functional. A digest of the protocol: as §2
The test system of assay [4] is Enterococcus faecalis. The assay is described as follows: Antibacterial activity against Enterococcus faecalis OG1RF after 18 hrs by twofold serial dilution method. Format: functional. A digest of the protocol: as §1
Assay [5] deals with Staphylococcus aureus. Nature of the assay: Antibacterial activity against wild type Staphylococcus aureus 8325-4 after 18 hrs by twofold serial dilution method. Format: functional. The note with it: 8325-4, 18 h. A digest of the protocol:
as §1

The test system of assay [6] is Escherichia coli. Nature of the assay: Antibacterial activity against Escherichia coli ECM1642 after 18 hrs by twofold serial dilution method. Format: functional. The note with it: ECM1642, 18 h. A digest of the protocol:
as §1

The subject of assay [7] is Escherichia coli. Nature of the assay: Antibacterial activity against Escherichia coli K-12 after 18 hrs by twofold serial dilution method. Format: functional. The note with it: K-12, 18 h. A digest of the protocol: as §1
The subject of assay [8] is Enterococcus faecalis. Nature of the assay: Antibacterial activity against Enterococcus faecalis MMH594 after 18 hrs by twofold serial dilution method. Format: functional. The note with it: MMH594, 18 h. A digest of the protocol: as §1
The subject of assay [9] is Staphylococcus aureus. The assay is described as follows: Antibacterial activity against Staphylococcus aureus K1758 NorA efflux pump-deficient mutant after 18 hrs by twofold serial dilution method. The note with it: K1758, 18 h. Format: functional. A digest of the protocol: as §2
Assay [10] deals with Staphylococcus aureus. The assay is described as follows: Antibacterial activity against Staphylococcus aureus K2378 overexpressing NorA efflux pump after 18 hrs by twofold serial dilution method. Format: functional. The note with it: K2378, 18 h. A digest of the protocol: as §2
For assay [11], the system named is Staphylococcus aureus. Nature of the assay: Antibacterial activity against wild type Staphylococcus aureus 8325-4 after 18 hrs by twofold serial dilution method relative to berberine. Format: functional. A digest of the protocol: (§3)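 Broth microdilution with an inoculum of 10^5 cells/mL and serial 2-fold compound dilutions, run in triplicate. Plates were incubated 18 h at 37 °C and growth was read as absorbance at 600 nm. MIC was the lowest concentration giving complete growth inhibition.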

In assay [12] the test system is Staphylococcus aureus. Nature of the assay: Antibacterial activity against Staphylococcus aureus K2378 overexpressing NorA efflux pump after 18 hrs by twofold serial dilution method relative to berberine. Format: functional.
Assay [13] deals with Escherichia coli. The assay is described as follows: Antibacterial activity against Escherichia coli BW-25116 TolC-deficient mutant after 18 hrs by twofold serial dilution method relative to berberine. Format: functional, BW25116. A digest of the protocol:
as §3

For assay [14], the system named is Escherichia coli. Nature of the assay: Antibacterial activity against Escherichia coli ECM116 mar1642 overexpressing […] pump after 18 hrs by twofold serial dilution method relative to berberine. Format: functional. A digest of the protocol:
as §3

The subject of assay [15] is Staphylococcus aureus. The assay is described as follows: Antibacterial activity against Staphylococcus aureus K1758 NorA efflux pump-deficient mutant after 18 hrs by twofold serial dilution method relative to berberine. Format: functional.
In assay [16] the test system is Nucleic Acid. Nature of the assay: Binding affinity to D2 duplex DNA by electrospray ionization mass spectrometry. Format: nucleic-acid assay. A digest of the protocol:
(§4)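 Duplex D1, D2 or forked F10 was annealed from complementary strands in 0.1 M ammonium acetate. ESI-MS used a 100 V cone voltage; thirty acquisitions were combined, baseline-subtracted and smoothed.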

The subject of assay [17] is Nucleic Acid. The assay is described as follows: Binding affinity to quadruplex Q3 DNA by electrospray ionization mass spectrometry. Format: nucleic-acid assay.
In assay [18] the test system is Nucleic Acid. The assay is described as follows: Binding affinity to D1 duplex DNA by electrospray ionization mass spectrometry. Format: nucleic-acid assay. A digest of the protocol:
as §4

In assay [19] the test system is Nucleic Acid. Nature of the assay: Binding affinity to quadruplex Q1 DNA by electrospray ionization mass spectrometry. Format: nucleic-acid assay.
For assay [20], the system named is Nucleic Acid. The assay is described as follows: Binding affinity to F10 duplex DNA by electrospray ionization mass spectrometry. Format: nucleic-acid assay. A digest of the protocol: as §4
In assay [21] the target is T1, Quinolone resistance protein NorA (Staphylococcus aureus) (UniProt P0A0J7).
T1 sequence (whole entry): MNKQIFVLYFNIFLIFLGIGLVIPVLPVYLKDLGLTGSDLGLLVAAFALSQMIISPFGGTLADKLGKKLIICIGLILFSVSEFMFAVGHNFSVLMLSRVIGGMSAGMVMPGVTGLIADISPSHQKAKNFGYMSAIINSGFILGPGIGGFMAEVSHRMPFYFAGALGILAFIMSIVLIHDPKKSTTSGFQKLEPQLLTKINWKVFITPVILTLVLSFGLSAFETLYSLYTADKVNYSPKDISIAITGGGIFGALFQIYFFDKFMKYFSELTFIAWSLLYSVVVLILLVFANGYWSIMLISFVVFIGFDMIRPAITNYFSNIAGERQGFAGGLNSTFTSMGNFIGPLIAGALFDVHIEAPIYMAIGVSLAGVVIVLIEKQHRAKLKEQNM
The assay is described as follows: Inhibition of NorA efflux pump in wild type Staphylococcus aureus 8325-4 assessed as increase in berberine accumulation at 3 uM. A digest of the protocol: (§5)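 Cells are grown at 37 °C to OD600 1.5 and washed twice in PBS. They are energised in PBS with 10 mM dextrose (OD ~0.8) for 1 h at 37 °C with aeration, washed, then diluted to OD ~0.3 in PBS. Compounds are added at 3 μM final. Accumulation is followed by fluorescence at ex/em 355/517 nm, with cell-free background subtracted.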

Assay [22] addresses T1, Quinolone resistance protein NorA (Staphylococcus aureus). The assay is described as follows: Inhibition of NorA efflux pump in Staphylococcus aureus K2378 overexpressing NorA efflux pump overexpressing NorA efflux pump assessed as increase in berberine accumulation at 3 uM. A digest of the protocol:
as §5

Assay [23] shares this target. The assay is described as follows: Inhibition of NorA efflux pump in Staphylococcus aureus K2378 overexpressing NorA efflux pump assessed as potentiation of EtBr uptake at 3 uM. A digest of the protocol:
(§6)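 Cells are prepared as for the accumulation assay: grown to OD600 1.5, washed in PBS, energised 1 h at 37 °C in PBS with 10 mM dextrose, then diluted to OD ~0.3 in PBS. The inhibitor (3 μM final) is added before ethidium bromide. Uptake is read by fluorescence at ex/em 530/600 nm, with cell-free background subtracted.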

For assay [24] the target is unchanged. The assay is described as follows: Inhibition of NorA efflux pump in wild type Staphylococcus aureus 8325-4 assessed as potentiation of EtBr uptake at 3 uM. A digest of the protocol:
as §6

For assay [25] the target is unchanged. The assay is described as follows: Inhibition of NorA efflux pump in Staphylococcus aureus K1758 NorA efflux pump-deficient mutant assessed as increase in berberine accumulation at 3 uM. A digest of the protocol: as §5
Assay [26] has the same target. Nature of the assay: Inhibition of NorA efflux pump in Staphylococcus aureus K1758 NorA efflux pump-deficient mutant assessed as potentiation of EtBr uptake at 3 uM. A digest of the protocol: as §6
For assay [27] the target is unchanged. The assay is described as follows: Inhibition of NorA efflux pump in Staphylococcus aureus K2378 overexpressing NorA efflux pump assessed as inhibition of EtBr efflux at 3 uM. A digest of the protocol:
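K2378 cells are grown at 37 °C to OD ~0.9, washed in PBS and loaded with 3 μM ethidium bromide plus 30 μg/mL reserpine for 20 min at 37 °C. After ice-cold washes, they are added at OD 0.3 to ice-cold PBS with 10 mM dextrose containing inhibitor at 3 μM final. The no-efflux control is PBS without dextrose plus reserpine. Efflux is read at ex/em 530/600 nm.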

As for `COc1ccc2cc3[n+](cc2c1OC)CCc1cc2c(cc1-3)OCO2` [BERBERINE CHLORIDE], the MIC against Enterococcus faecalis [1] is greater than 650 µM; in the assay on Escherichia coli [2], 325 µM; in the assay with Escherichia coli [3] it was 325 µM; against Enterococcus faecalis [4], 650 µM; against Staphylococcus aureus [5], 325 µM; in the assay on Escherichia coli [6], greater than 2600 µM. Further, the MIC was greater than 2600 µM against Escherichia coli [7], greater than 650 µM against Enterococcus faecalis [8], 40 µM with Staphylococcus aureus [9] and greater than 650 µM against Staphylococcus aureus [10].
For `COc1ccc2c(OCc3ccccc3)c3[n+](cc2c1OC)CCc1cc2c(cc1-3)OCO2.[Br-]`, the “fold change (FC)” value with Staphylococcus aureus [11] is reported as 14; in the assay with Staphylococcus aureus [12] it was 7; in the assay on Escherichia coli [13], 27; with Escherichia coli [14], 14; in the assay on Staphylococcus aureus [15], 3. The minimal inhibitory concentration (MIC) is 24 µM in the assay on Escherichia coli [2]; 12 µM against Escherichia coli [3]; 24 µM against Staphylococcus aureus [5]; greater than 192 µM with Escherichia coli [6]; greater than 192 µM against Escherichia coli [7]; 12 µM with Staphylococcus aureus [9]. In the assay with Staphylococcus aureus [10], 95.8 µM was the least that counted as inhibitory (MIC).
For `COc1ccc2c(OCc3ccc4ccccc4c3)c3[n+](cc2c1OC)CCc1cc2c(cc1-3)OCO2.[Br-]`, the “fold change (FC)” value is 30 in the assay with Staphylococcus aureus [11]; greater than 30 in the assay with Staphylococcus aureus [12]; 30 with Escherichia coli [13]; 15 with Escherichia coli [14]; 7 in the assay on Staphylococcus aureus [15]. In addition, the Activity in the assay with Nucleic Acid [16] worked out at 20%; with Nucleic Acid [17], 67%; in the assay with Nucleic Acid [18] it was 30%; with Nucleic Acid [19] it was 100%; in the assay on Nucleic Acid [20], 15%. Also, the MIC against Escherichia coli [2] is 21.9 µM; with Escherichia coli [3], 10.9 µM; in the assay with Staphylococcus aureus [5] it was 10.9 µM; against Escherichia coli [6], greater than 175 µM; in the assay on Escherichia coli [7], greater than 175 µM; in the assay on Staphylococcus aureus [9], 5.5 µM. In addition, in the assay with Staphylococcus aureus [10], inhibition of growth (MIC) required 21.9 µM.
In the case of `COc1ccc2c(Cc3ccccc3-c3cc4cc([N+](=O)[O-])ccc4[nH]3)c3[n+](cc2c1OC)CCc1cc2c(cc1-3)OCO2`, the outcome in assay [21], in [22], in assay [23], in [24], in assay [25] and in assay [26] was Active. The outcome in [27] was Active. In addition, the MIC against Enterococcus faecalis [1] was 6.3 µM; in the assay with Escherichia coli [2], greater than 150 µM; against Escherichia coli [3], greater than 150 µM; with Enterococcus faecalis [4], 6.3 µM; against Staphylococcus aureus [5] it was 3.1 µM; in the assay with Escherichia coli [6], greater than 150 µM. Besides, the MIC in the assay with Escherichia coli [7] was greater than 150 µM; in the assay on Enterococcus faecalis [8] it was 6.3 µM; with Staphylococcus aureus [9], 3.1 µM; with Staphylococcus aureus [10], 3.1 µM.
`COc1ccc2c(OCc3ccccn3)c3[n+](cc2c1OC)CCc1cc2c(cc1-3)OCO2.[Br-]`: the “fold change (FC)” value with Staphylococcus aureus [11] is reported as less than 2; with Staphylococcus aureus [12], greater than 3; in the assay with Escherichia coli [13], 2; with Escherichia coli [14], 2; in the assay on Staphylococcus aureus [15] it was less than 5. The MIC against Escherichia coli [2] is 191 µM; against Escherichia coli [3], 191 µM; against Staphylococcus aureus [5], greater than 191 µM; against Escherichia coli [6], greater than 191 µM; against Escherichia coli [7] it was greater than 191 µM; against Staphylococcus aureus [9], 191 µM. In the assay with Staphylococcus aureus [10], this compound displayed an MIC greater than 191 µM.
Consider `COc1ccc2c(OCc3ccc(C#N)cc3)c3[n+](cc2c1OC)CCc1cc2c(cc1-3)OCO2.[Br-]`, for which the “fold change (FC)” value in the assay on Staphylococcus aureus [11] was 2; with Staphylococcus aureus [12] it was 4; in the assay on Escherichia coli [13] it was 4; with Escherichia coli [14], 7; with Staphylococcus aureus [15], less than 2. For the same compound, the MIC is 45.7 µM in the assay with Escherichia coli [2]; 91.4 µM in the assay on Escherichia coli [3]; 183 µM with Staphylococcus aureus [5]; greater than 183 µM against Escherichia coli [6]; greater than 183 µM in the assay with Escherichia coli [7]; 91.4 µM with Staphylococcus aureus [9]. In addition, the MIC against Staphylococcus aureus [10] was greater than 183 µM.
